{
  "source": "PubChem BioAssay AID1216",
  "about": "(Sanford-Burnham Center for Chemical Genomics, 2008)",
  "note": "Hit rate of the full screen: of about 190,000 compounds, about 660 (0.35%) were called active. Shown is part of a subset that was picked to be rich in actives. A number with no mark means an inactive call.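 Rule for the calls: active = activation factor of 2 or more at 20 µM; inactive = the rest.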",
  "data": [
    {"molecular_target": "Mannose-6-phosphate isomerase (Homo sapiens) (UniProt P34949)", "sequence (P34949 whole entry, looked up)": "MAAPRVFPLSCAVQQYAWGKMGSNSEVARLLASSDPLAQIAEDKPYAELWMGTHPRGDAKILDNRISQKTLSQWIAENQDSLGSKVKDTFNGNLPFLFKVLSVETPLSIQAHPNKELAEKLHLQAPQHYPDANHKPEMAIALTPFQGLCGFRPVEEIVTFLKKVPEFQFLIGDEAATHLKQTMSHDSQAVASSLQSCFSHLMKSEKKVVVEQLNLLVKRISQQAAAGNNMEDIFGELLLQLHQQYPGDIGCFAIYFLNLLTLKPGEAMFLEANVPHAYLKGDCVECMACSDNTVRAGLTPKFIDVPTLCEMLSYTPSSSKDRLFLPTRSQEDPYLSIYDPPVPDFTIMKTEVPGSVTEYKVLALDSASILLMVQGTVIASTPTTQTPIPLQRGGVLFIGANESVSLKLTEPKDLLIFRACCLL", "test": "human PMI activators, high substrate, primary screen, biochemical, fluorescence intensity, near-saturating mannose 6-phosphate (AID 1216)", "details": "coupled PMI enzyme assay, resazurin fluorescence, 20 min; at 20 µM; active compounds read high; 1 = untreated enzyme, 0 = substrate-free blank", "procedure,_shortened": "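Material: human phosphomannose isomerase with PGI, G6PDH, diaphorase coupling enzymes / Reagent: Man-6-P substrate 1.0 mM / Dosing: single compound dose of 20 µM, 1% DMSO final / Incubation: enzyme reaction with compound 20 min at room temperature / Signal: resorufin fluorescence (Ex 544/Em 590 nm) from resazurin via diaphorase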", "values": [
      {"compound": "COc1ccc(-c2nn(-c3ccccc3)cc2CN2CCCO2)c(F)c1", "activation factor": 1},
      {"compound": "CCCCn1c(O)c(N=NC(=O)Cn2c(C(F)(F)F)nc3ccccc32)c2ccccc21", "activation factor": 1},
      {"compound": "O=C(Nc1ccc(NC(=O)c2ccco2)c(Cl)c1)c1cccc([N+](=O)[O-])c1", "activation factor": 1},
      {"compound": "COC(=O)c1nc(NC(=O)c2ccc(F)cc2)n[nH]1", "activation factor": 1},
      {"compound": "COc1ccc(C2CC(c3cccs3)=NN2C(=O)CSc2nncs2)cc1OC", "note": "(stereo not given)", "activation factor": 1},
      {"compound": "COc1ccc(OC)c(NC(=O)CN(Cc2ccc(Cl)cc2)S(C)(=O)=O)c1", "activation factor": 0.8},
      {"compound": "S=C(NC1CCCCC1)NN1CCOCC1", "activation factor": 1.1},
      {"compound": "CCOC(=O)C1=C(C)NC(C)=C(C(=O)OCC)C1c1ccccn1", "activation factor": 1},
      {"compound": "CCOC(=O)C1=C(CN2CCCCCC2)NC(=O)NC1c1cccc([N+](=O)[O-])c1", "note": "(stereo not given)", "activation factor": 0.9},
      {"compound": "O=C(/C=C/NCc1ccc(F)cc1)c1ccccc1", "activation factor": 1},
      {"compound": "Cc1ccc(N2NC(=O)/C(=C/C=C/c3ccco3)C2=O)cc1C", "activation factor": 1.2},
      {"compound": "CCC(=O)NC(=Nc1nc2ccccc2s1)NC(=O)CC", "activation factor": 1.1},
      {"compound": "CCC1=NN(C(=O)Cc2ccc([N+](=O)[O-])cc2)C(O)(c2ccc(Br)cc2)C1", "note": "(stereo not given)", "activation factor": 0.9},
      {"compound": "Cc1cc(C2=NNC(=Nc3ccc(S(=O)(=O)N4CCOCC4)cc3)SC2)c(C)n1CC1CCCO1", "note": "(stereo not given)", "activation factor": "2.1 (active)"},
      {"compound": "COCCn1c(C)cc(C(=O)COC(=O)/C=C/c2cccc(OC)c2)c1C", "activation factor": 1},
      {"compound": "CC(=O)c1cc(C#N)c(N2CC(C)OC(C)C2)nc1C", "note": "(stereo not given)", "activation factor": 1},
      {"compound": "CCOc1cc(N2CCOCC2)c(OCC)cc1NC(=O)c1ccc(C)s1", "activation factor": 0.7},
      {"compound": "COc1cc(OC)cc(C(=O)OCC(=O)Nc2ccc(F)cc2F)c1", "activation factor": 0.9},
      {"compound": "Cc1cc(C)c2nc(SCC(=O)N(C)C3CCS(=O)(=O)C3)cc(C)c2c1", "note": "(stereo not given)", "activation factor": "2 (active)"},
      {"compound": "Cc1ccc(CNC(=O)c2cccnc2Cl)cc1", "activation factor": 1},
      {"compound": "Cc1ccc(C2=NN(C(=O)COc3ncnc4ccccc34)C(c3ccco3)C2)cc1", "note": "(stereo not given)", "activation factor": 0.8},
      {"compound": "COc1ccc(/C=C/C(=O)c2cc(Br)ccc(=O)c2O)cc1", "activation factor": "2.1 (active)"},
      {"compound": "COc1ccc(N/N=C2/CCCCC2=O)cc1", "activation factor": "2 (active)"},
      {"compound": "CCN(CC)C(=O)C(=O)Nc1cccc(Br)c1", "activation factor": 0.9},
      {"compound": "CCOC(=O)C1=C(C)NC(=O)NC1c1ccccc1", "note": "(stereo not given)", "activation factor": 1},
      {"compound": "CC(C)(C)c1ccc(/C=C/C(=O)Nc2ncccn2)cc1", "activation factor": 0.8},
      {"compound": "Cc1ccc(OCc2n[nH]c(=S)n2-c2ccc(C)cc2)cc1", "activation factor": 0.8},
      {"compound": "CCO[C@@H]1OC(C(=O)NCc2nc3ccccc3[nH]2)=C[C@H](C2CCCCC2)[C@H]1CCCO", "activation factor": 0.9},
      {"compound": "O=C(CO/N=C/c1ccccc1OC(F)F)NC1CCCC1", "activation factor": 1.1},
      {"compound": "CCCC(=O)Nc1cccc(NC(=S)NC(=O)C(C)Oc2ccc(Cl)cc2Cl)c1", "note": "(stereo not given)", "activation factor": 1}
    ]}
  ]
}
